Measurements published in publication PMC3944102 (ACS chemical biology, 2013).
Like-named read-outs stand apart in the source and are kept apart here.

Experiments:
[1] = molecular target: T1, VopS (Vibrio parahaemolyticus serotype O3:K6, UniProt Q87P32); experiment: biochemical
[2] = test system: VopS; conditions: read-out: KM of VopS for ATP; cited from earlier work
[3] = molecular target: T1, VopS; experiment: biochemical; conditions: for inhibition at 11 µM: read-out: Primary screen inhibition; for Primary screen inhibition: LOPAC screen at 11 µM, FP read at 3 h, average of three replicates
[4] = molecular target: PAD4 (Homo sapiens, UniProt Q9UM07); experiment: PAD4 FP-ABPP HTS counterscreen with fluorescein-conjugated F-amidine; format: biochemical
In short: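 Fluorescence polarization read-out with the fluorescein-tagged probe FFA, which covalently modifies an active-site cysteine of PAD4 and gives a time-dependent rise in FP when incubated with the enzyme. Test compounds were run as concentration-response curves, and inhibition was read as reduced FP. Used as a counterscreen to flag quenchers, aggregators and other non-specific FP decreasers.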

[5] = molecular target: T1, VopS; experiment: biochemical; format: biochemical; conditions: for Labeling of Cdc42 in gel (in words): 10 µM inhibitor; for inhibition at 10 µM: read-out: Gel based % inhibition VopS; for Gel based % inhibition VopS: 10 µM compound, relative to DMSO control
[6] = test system: VopS; experiment: biochemical; format: biochemical, Vibrio parahaemolyticus; conditions: VopS over HYPE, from gel based % inhibition at 10 µM
[7] = test system: HYPE Fic E234G; experiment: Gel-based secondary screen, HYPE Fic E234G with histone H3 as substrate; format: biochemical, human; conditions: 10 µM compound, relative to DMSO control
[8] = molecular target: T1, VopS; format: biochemical
[9] = test system: VopS transfected HeLa cells; experiment: Cellular protein AMPylation, Western blot; format: cell-based; conditions: Western blotting, 1 and 3 at 10 µM, 4 at 5 µM, 18 h
[10] = test system: VopS transfected HeLa cells; experiment: Cell rounding phenotype induced by VopS overexpression; format: cell-based; conditions: 10 µM
[11] = molecular target: VopSΔ30 (Vibrio parahaemolyticus serotype O3:K6, UniProt Q87P32); experiment: Differential hydrogen deuterium exchange; format: binding; conditions: 10 µM VopSΔ30, 100 µM or 30 µM ligand
[12] = read-out: CRC IC50 PAD4, PAD4 targeted FP-ABPP assay

PAD4, sequence (Q9UM07 whole entry, species assumed): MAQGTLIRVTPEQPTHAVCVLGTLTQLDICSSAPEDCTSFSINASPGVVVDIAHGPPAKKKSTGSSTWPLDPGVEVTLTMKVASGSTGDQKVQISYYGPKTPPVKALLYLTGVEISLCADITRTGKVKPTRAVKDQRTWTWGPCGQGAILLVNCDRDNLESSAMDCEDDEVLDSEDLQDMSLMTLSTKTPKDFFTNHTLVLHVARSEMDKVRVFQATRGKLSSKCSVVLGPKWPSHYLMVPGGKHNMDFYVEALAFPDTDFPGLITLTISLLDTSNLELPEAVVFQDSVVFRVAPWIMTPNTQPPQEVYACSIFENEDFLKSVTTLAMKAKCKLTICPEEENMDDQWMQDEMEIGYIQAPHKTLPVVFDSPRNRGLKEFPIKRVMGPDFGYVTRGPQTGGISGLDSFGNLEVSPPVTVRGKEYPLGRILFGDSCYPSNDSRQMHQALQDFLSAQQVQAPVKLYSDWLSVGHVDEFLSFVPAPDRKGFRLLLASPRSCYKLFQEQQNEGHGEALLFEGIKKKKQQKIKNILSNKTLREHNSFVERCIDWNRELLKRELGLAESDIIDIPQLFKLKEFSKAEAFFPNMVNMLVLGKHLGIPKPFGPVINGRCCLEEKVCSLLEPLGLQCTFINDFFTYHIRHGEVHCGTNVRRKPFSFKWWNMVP

Compound	IC50 ([1]; IC50(ATP), 3 h, 7 replicates, ATP out competing Fl-ATP)	IC50 ([1]; IC50, at 1, 2, and 3 h)	Km [2]	inhibition at 11 µM [3]	IC50 [4]	Labeling of Cdc42 in gel (in words) [5]	inhibition at 10 µM [5]	Fold selective [6]	Gel based % inhibition HYPE [7]	Kii ([8]; varied substrate ATP)	Mechanism of inhibition ([8]; varied substrate ATP)	Kii ([8]; varied substrate Cdc42)	Mechanism of inhibition ([8]; varied substrate Cdc42)	Cellular protein AMPylation [9]	Reversal of cell rounding phenotype [10]	Primary screen inhibition [3]	IC50 [4, 12]	Gel based % inhibition VopS [5]	HDX protection / binding region of VopS [11]	Ki ([8]; competitive with respect to Cdc42)
Nc1ncnc2c1ncn2[C@@H]1O[C@H](COP(=O)(O)OP(=O)(O)OP(=O)(O)O)[C@@H](O)[C@H]1O [ATP, adenosine triphosphate]	7 ± 1 µM	6.8 to 7 µM	~50 µM	–	–	–	–	–	–	–	–	–	–	–	–	–	–	–	–	–
CC(C)(Sc1ccc(CCN(CCCCC2CCCCC2)C(=O)NC2CCCCC2)cc1)C(=O)O [Compound 1, GW7647]	–	–	–	61%	> 59 µM	decrease in labeling	55%	6 fold	10%	41 ± 5 µM	Non-competitive	20 ± 1 µM	Non-competitive	decreased cellular protein AMPylation	unable to reverse the cell rounding phenotype	–	–	–	–	–
Nc1ncnc2c1ncn2[C@@H]1O[C@H](COP(=O)(O)OP(=O)(O)OP(=O)(O)OP(=O)(O)OC[C@H]2O[C@@H](n3cnc4c(N)ncnc43)[C@H](O)[C@@H]2O)[C@@H](O)[C@H]1O [Compound 2, Ap4A]	–	–	–	–	–	–	–	–	41%	–	–	–	–	–	–	47% ± 4	> 59 µM	3%	–	–
CC(C)c1ccc2c(c1)c(SC(C)(C)C)c(CC(C)(C)C(=O)O)n2Cc1ccc(Cl)cc1 [Compound 3, MK886]	–	–	–	–	–	decrease in labeling	–	6 fold	4%	50 ± 6 µM	Non-competitive	99 ± 16 µM	Non-competitive	decreased cellular protein AMPylation	unable to reverse the cell rounding phenotype	41% ± 3	> 59 µM	22%	increased protection within the N-terminus of VopS (residues 59–75)	–
Clc1ccc(C(c2ccc(Cl)cc2)n2cc[n+](CC(OCc3ccc(Cl)cc3Cl)c3ccc(Cl)cc3Cl)c2)cc1 (stereo not drawn) [Compound 4, calmidazolium]	–	–	–	33%	> 59 µM	decrease in labeling	63%	32 fold	2%	26 ± 4 µM	Non-competitive	6 ± 1 µM	Competitive	did not show a significant decrease	–	–	–	–	binds to the N-terminal region of VopS (in particular residues 59–63)	6 ± 1 µM
